ChEMBL document CHEMBL1255460, “Cyclotide interactions with the nematode external surface” (Antimicrob Agents Chemother, 2010)
Calls of active or inactive are those of the source. No cut-off for these calls is given here.

Columns and labels:
Assay type in all cases: functional, organism-based
Haemonchus contortus [1] = test: Antiparasitic activity against adult Haemonchus contortus assessed as [3H]inulin uptake at 1000 nM
Haemonchus contortus [2] = test: Antiparasitic activity against adult Haemonchus contortus pharyngeal ligation model assessed as decrease [3H]inulin uptake at 10 nM
Haemonchus contortus [3] = test: Antiparasitic activity against adult Haemonchus contortus assessed as reduction in FITC-dextran uptake at 10 nM after 24 hrs
In short: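 Groups of about 10 adult worms held 6 h with or without 10 nM ivermectin. FITC-dextran (40 kDa, 5 mg/ml final) then added. After 24 h, worms washed in PBS, fixed in 10% formalin, and photographed under white and UV light as a measure of feeding.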

Haemonchus contortus [4] = test: Antiparasitic activity against adult Haemonchus contortus assessed as [3H]inulin uptake at 10 nM
In short: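 Adult females taken from sheep abomasa 10 to 15 weeks postinfection, held in RPMI 1640-based medium (pH 6.8) at 37°C, in groups of 10. Ivermectin in DMSO given at 0.1 to 100 nM; DMSO-only controls at 0.2% final. [3H]inulin (4 μCi/ml final) added after 6 h. After a further 24 h, worms solubilized in 0.5 M KOH at 50°C overnight, neutralized, and radioactivity counted. Done in triplicate.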

Haemonchus contortus [5] = test: Antiparasitic activity against adult Haemonchus contortus assessed as decrease in motility
In short: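 Adult worms in groups of 10 in RPMI-based medium at 37°C, given ivermectin in DMSO at 0.1 to 100 nM, with 0.2% DMSO controls. Motility scored 30 h after start, using the O'Grady and Kotze system. Triplicate.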

In the case of IVERMECTIN, the Activity (Haemonchus contortus [1]) is reported as “inactive”, the Activity (Haemonchus contortus [2]) is reported as “Active” and the Activity (Haemonchus contortus [3]) is reported as “Active”. For the same sequence, the Activity (Haemonchus contortus [4]) was “inactive” and the Activity (Haemonchus contortus [5]) was “Dose-dependent effect”.
